Our source for the cytotoxicity values is ChEMBL document CHEMBL4513216, “Probing the Open Global Health Chemical Diversity Library for Multistage-Active Starting Points for Next-Generation Antimalarials” (ACS Infect Dis, 2020).

The data set in a line: Toxicity liver stage against HepG2, at 10uM. In kind it is cell-based. The settings on record: human, HepG2-A16-CD81EGFP cells; read-out: INHIBITION
More on the design: test concentration 10 uM, cell line HepG2-A16-CD81EGFP. The method in brief: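 Uninfected HepG2-A16-CD81EGFP cells, 3 × 10^3 per well, 1536-well, plated on prespotted compound at 10 μM final, parasite-free screening media added to match infected plates; puromycin 10 μM positive, DMSO 0.5% negative; run in parallel with 48 h PbLuc assay at 37 °C, 5% CO2; viability by CellTiter-Glo luminescence, normalized to controls.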
In the case of `CCOc1ccc(NC(=O)c2cnc(N3CCCC3)nc2C)cc1`, the cytotoxicity at 10 µM is -7.81%.
In the case of `Cn1nc(CNC(=O)c2cccc(C(F)(F)F)c2)c2c1CCOC2` it was 4.07%; in that of `CC1CC2(CCN(C(=O)c3csnn3)CC2)c2ccccc21` (stereo not drawn), -137%; in that of `c1ccc(NC[C@@H]2CCC[C@@H]3CN(Cc4csnn4)C[C@@H]32)nc1`, -114%.
In the case of `CSCCC(CO)NC(=O)c1sc(-c2ccccc2Cl)nc1C` (stereo not drawn) it was 1.11%; in that of `O=C(Cn1ccc2ccccc21)NCc1ccc(C(=O)O)cc1`, -6.13%; in that of `COCCO[C@@H]1C[C@H]2CN(C(=O)c3cnccn3)CCN2C1`, -8.58%.
In the case of `CC(=O)Nc1ncc(S(=O)(=O)Nc2ccccc2F)s1` it was 14.4%; in that of `CN(C)CCCNC(=O)c1nnsc1-c1ccccc1`, 5.75%; in that of `CCn1cc(NC(=O)C(C)n2ncc(Cl)c2C)c(C(=O)NC)n1` (stereo not drawn), 9.51%.
For `O=C1CC(c2ccc(F)cc2)c2snc(C(=O)O)c2N1` (stereo not drawn), the cytotoxicity at 10 µM was determined as 0.833%.
As to `COc1ccc(C2=NOC(C#N)C2)cc1` (stereo not drawn), the cytotoxicity at 10 µM was -11.2%.
In the case of `OCCc1cc(C2CCCN2c2ncccn2)n[nH]1` (stereo not drawn), the cytotoxicity at 10 µM is 5.56%.
The value for `NC(=O)CN1CCCC(Cc2ccc(N3CCOCC3)nn2)C1` (stereo not drawn) was 8.21%; that for `CCCn1cc(CN2CCCC2c2cccc(-n3ccnc3)n2)cn1` (stereo not drawn) was -19.6%; that for `Cc1noc(C)c1-c1cncc(C2CCCN2Cc2nccs2)n1` (stereo not drawn) was -14.2%.
The value for `Cc1cc(N(C)C)nc(C2(C)CCCN2C(=O)c2ccccc2)n1` (stereo not drawn) was -27.4%.
As to `CN(C)Cc1ccnc(C2CCCN2Cc2cccc(F)c2F)n1` (stereo not drawn), the cytotoxicity at 10 µM was found to be 2.22%.
In the case of `Cc1cc2cc(C(=O)N3C[C@H](O)[C@]4(CCCO4)C3)ccc2o1` it was -10.9%; in that of `c1cnc(N2CCCC(c3cncc(-n4ccnc4)n3)C2)nc1` (stereo not drawn), -11.8%; in that of `c1cnc(N2CCC(c3n[nH]c4ncccc34)C2)nc1` (stereo not drawn), -4.47%.
Regarding `CC1(C(=O)NCc2cccc(C(F)(F)F)c2)CCOCC1`, the cytotoxicity at 10 µM was determined as 7.63%.
As for `Cc1ccc(-n2nc3n(c2=O)CCN(C(=O)c2ccc(Cl)cc2)C3)cc1`, the cytotoxicity at 10 µM was 6.78%.
Take `COc1ccc(CNC(=O)C(NC(=O)Cc2ccccc2)C(C)C)cn1` (stereo not drawn): the cytotoxicity at 10 µM is -0.943%.
For the compound `NC(=O)COc1ccc(C2NC(=O)CN2Cc2ccc(Br)cc2)cc1` (stereo not drawn), the cytotoxicity at 10 µM is -7.38%.
For the compound `COCCCC(=O)NCc1cccc(NC(N)=O)c1`, the cytotoxicity at 10 µM is 0.808%.
In the case of `OCCN(Cc1cccnc1)c1ncc(Br)cn1` it was 9.68%.
In the case of `CC1CN(c2ncnc3cccc(F)c23)CCO1` (stereo not drawn) it was 16.1%.
In the case of `CCN(CC1CCCO1)C(=O)CSCC(=O)Nc1ccc(C)cc1` (stereo not drawn) it was -1.69%.
On to `COCCOc1ccc(NC(=O)N2CCOC(C(N)=O)C2)cc1F` (stereo not drawn), for which the cytotoxicity at 10 µM is -140%.
In the case of `COc1nc(C)ccc1CNC(=O)NC(C)(C)c1ncc(C)s1` it was 14.7%; in that of `CC(C)Cn1cc(NC(=O)NCC2CCN(c3ccccc3)C2)cn1` (stereo not drawn), 2.53%.
In the case of `Cn1nc2c(cc1=O)CN(Cc1ccc(-n3cccn3)cc1)CC2` it was -141%.
As to `CCN(Cc1cccc(NC(=O)COCCOC)c1)C(C)=O`, the cytotoxicity at 10 µM is -136%.
As to `COc1ccccc1N1CCC(CNC(=O)N(C)Cc2ccco2)C1` (stereo not drawn), the cytotoxicity at 10 µM is -146%.
On to `CCCc1nnnn1Cc1cn2c(C)cccc2n1`, for which the cytotoxicity at 10 µM is -8.51%.
For the compound `Cc1cc(CNC(=O)CCN2CCN(c3ccccn3)CC2)c(C)o1`, the cytotoxicity at 10 µM is 1.71%.
In the case of `CN(Cc1cc(Cl)ccc1Cl)Cc1ncnn1C` it was -0.943%.
Take `CC(=O)c1ccc(Cl)c(Cl)c1OCC(=O)NC(C)C`: the cytotoxicity at 10 µM was -9.66%.
Take `Cc1cc(NC(=O)N(C)C2CCCN(c3ccccc3)C2=O)n(C)n1` (stereo not drawn): the cytotoxicity at 10 µM came to 5.42%.
For `Cc1cccc(CCC(=O)Nc2cccnc2N2CCC(O)CC2)c1`, the cytotoxicity at 10 µM was -2.25%.
Regarding `CC(Nc1ccc(CN2CCCC2=O)cc1)C(=O)N(C)CCC#N` (stereo not drawn), the cytotoxicity at 10 µM came to 13.7%.
With `Cc1ccc(NCc2ccco2)cc1N1CCOC1=O`, the cytotoxicity at 10 µM is -10.6%.
In the case of `CC(C)N(C)CCCNC(=O)c1cnc(-c2ccccc2)nc1` it was -6.13%.
On to `CC(C)(C)OC(=O)N1CCCC[C@H]1C(=O)NCc1nccs1`, for which the cytotoxicity at 10 µM is -9.39%.
Take `Cc1nc(C)n(C2CCCN(C(=O)CCCn3ccnc3)C2)n1` (stereo not drawn): the cytotoxicity at 10 µM was 2.24%.
In the case of `CS(=O)(=O)NCc1nnc2n1CCN(Cc1ccc(F)cc1)C2` it was -72.7%; in that of `O=C(C1CCOC1)N1CCC2(CC1)CN(Cc1nccs1)CCO2` (stereo not drawn), -75%.
`CCc1nnc(NC(=O)c2ccc(C3CCCN3CC(C)C)s2)s1` (stereo not drawn): the cytotoxicity at 10 µM amounted to 2.14%.
On to `Cc1nc(NC(=O)NC2CC(=O)N(C(C)C)C2)nn1C(C)C` (stereo not drawn), for which the cytotoxicity at 10 µM was -1.55%.
`Cc1cnccc1NCCNC(=O)[C@H]1CNC[C@H](C(=O)N2CCCC2)C1`: the cytotoxicity at 10 µM is -124%.
In the case of `COc1ccc(-c2noc(Cn3cc(C)cn3)n2)c(OC)c1OC` it was -8.42%.
In the case of `OCC1(O)CCCN(Cc2ccc(-c3cc[nH]n3)s2)CC1` (stereo not drawn) it was -141%; in that of `OC1COCCN(Cc2cccc(N3CCOCC3)c2)C1` (stereo not drawn), -12.6%; in that of `Cc1cc(N2CCC3(CCC(=O)N(CCCO)C3)CC2)nc(N(C)C)n1`, -0.116%.
In the case of `O=C(O)c1cc(-c2cccs2)nc2c(Br)cnn12` it was -9.24%; in that of `Cc1ccc(=O)n(CC2(O)CCN(Cc3cnc(C)nc3)CC2)n1`, 4.3%; in that of `Cc1cc(C)n(C2CCCN(C(=O)c3ccc4c(c3)COC4)C2)n1` (stereo not drawn), -6.1%.
As for `Cc1ccc(NC2CCN(C(=O)c3cccc4ncccc34)CC2)nn1`, the cytotoxicity at 10 µM stood at 7.51%.
In the case of `O=C(Cc1ccc(-n2cccn2)cc1)N1CCN2CCCCC2C1` (stereo not drawn) it was 4.31%; in that of `CCc1noc(C(C)N2CCNCC2)n1` (stereo not drawn), -3.46%; in that of `CC(NC(=O)c1cc(Br)c2c(c1)OCCO2)C(N)=O` (stereo not drawn), -1.06%.
In the case of `Cc1cnn(C2CCCN(C(=O)CCCOc3cccc(F)c3)C2)c1` (stereo not drawn) it was 6.71%.
The value for `CC(OCC(F)(F)F)C(=O)Nc1ccc(-n2cncn2)nc1` (stereo not drawn) was 3.44%; that for `CCOc1ccccc1C1CCCN1` (stereo not drawn) was -14.1%; that for `c1cc2nccc(CC3CCCN(C4CCOCC4)CC3)c2cn1` (stereo not drawn) was -8.24%.
Regarding `CNC(=O)CN1CCOCC12CCN(C(=O)c1ccc(C)cc1)CC2`, the cytotoxicity at 10 µM is -87.6%.
The value for `Cn1nnc2c1CCN(Cc1nccs1)C2COCc1ccccc1` (stereo not drawn) was -2.01%.
In the case of `Cc1ncsc1CN1C[C@@H](OCc2ccncc2)[C@H]2OCCC[C@H]21` it was -148%; in that of `CN(C)[C@@H]1CCN(C(=O)Cc2ccc(F)cc2)[C@H]1Cc1ccncc1`, -84.7%.
Consider `COCC1CN(C(=O)Cc2ccccn2)Cc2c1cnn2CC1CC1` (stereo not drawn), for which the cytotoxicity at 10 µM is -69.1%.
Turning to `CN(C)CCN1CCO[C@@H]2CN(C(=O)c3cccs3)CC[C@@H]2C1`, the cytotoxicity at 10 µM was determined as 1.34%.
On to `Cc1nc(CN2CCc3ncnc(C4CC4)c3CC2)cs1`, for which the cytotoxicity at 10 µM was -81.9%.
